ChEMBL document CHEMBL5149984, “Discovery of HN37 as a Potent and Chemically Stable Antiepileptic Drug Candidate” (J Med Chem, 2021)

Tests used:
[1] = Tmax in Kunming mouse plasma at 5 mg/kg, po measured upto 24 hrs by LC-MS/MS method; assay type: ADME, organism-based
In short: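 Male KM mice (18–24 g), fasted 12 h before and 2 h after dosing, n = 3 per time point. Oral dose in 5% DMSO/5% Tween 80/90% saline; i.v. dose is that formulation diluted in saline with 1% Tween 80. Blood sampled 0.25–24 h after oral dosing, 0.083–24 h after i.v.; whole brain taken after oral dosing. Acetonitrile extraction with internal standard, LC-MS/MS.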

[2] = Tmax in Sprague-Dawley rat at 20 mg/kg, po measured upto 24 hrs by LC-MS/MS method; assay type: ADME, organism-based; conditions: in vivo
In short: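 Male SD rats (180–220 g) dosed orally at 2, 6 and 20 mg/kg, handled like the mice: fasting, 5% DMSO/5% Tween 80/saline vehicle, acetonitrile extraction, LC-MS/MS of plasma. In a separate set at 6 mg/kg p.o., blood and brain were sampled together.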

[3] = Metabolic stability in monkey liver microsomes assessed as half life; assay type: ADME, Macaca mulatta, Microsome; conditions: rhesus monkey
[4] = molecular target: CYP2D6 (Homo sapiens, UniProt P10635); test: Inhibition of human liver microsome CYP2D6 at 0.10 to 50 uM preincubated with NADPH for 0.5 hrs followed by substrate addition by LC-MS/MS method relative to control; assay type: ADME; conditions: liver microsomes, dose 0.1-50 µM
[5] = molecular target: T1, CYP3A4 (Homo sapiens, UniProt P08684); test: Inhibition of human liver microsome CYP3A4 at 0.10 to 50 uM preincubated with NADPH for 0.5 hrs followed by substrate addition by LC-MS/MS method relative to control; assay type: ADME; conditions: liver microsomes, dose 0.1-50 µM
In short: (§1)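 Human liver microsomes preincubated 0.5 h with 0.10−50 μM compound, with or without NADPH, then CYP-specific probe substrates added (CYP3A4 with midazolam 1′-hydroxylation and with testosterone 6β-hydroxylation). Metabolites quantified by LC−MS/MS; % activity remaining computed against no-compound control. IC50 fitted by Probit model; ratio = IC50(−NADPH)/IC50(+NADPH).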

[6] = molecular target: Cytochrome P450 2C9 (Homo sapiens, UniProt P11712); test: Time dependent inhibition of human liver microsome CYP2C9 preincubated for 0.5 hrs in presence or absence of NADPH followed by substrate addition by LC-MS/MS method; assay type: ADME, microsomes
In short: (§2)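 Human liver microsomes preincubated 0.5 h with 0.10–50 μM test compound, with or without NADPH, then CYP-specific probe substrate added and incubation continued. Metabolite measured by LC-MS/MS; % activity remaining relative to no-compound control; IC50 fitted by Probit model. For CYP3A4, midazolam 1′-hydroxylation and testosterone 6β-hydroxylation were read separately.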

[7] = molecular target: T1, CYP3A4; test: Ratio of IC50 for human liver microsome CYP3A4 using midazolam as substrate in absence of NADPH to IC50 for human liver microsome CYP3A4 using midazolam as substrate in presence of NADPH; conditions: liver microsomes, probe midazolam, read-out: Ratio IC50; in short: as §1
[8] = molecular target: Cytochrome P450 1A2 (Homo sapiens, UniProt P05177); test: Time dependent inhibition of human liver microsome CYP1A2 preincubated for 0.5 hrs in presence of NADPH followed by substrate addition by LC-MS/MS method; assay type: ADME, microsomes; in short: as §2
[9] = molecular target: Cytochrome P450 2C8 (Homo sapiens, UniProt P10632); test: Time dependent inhibition of human liver microsome CYP2C8 preincubated for 0.5 hrs in presence of NADPH followed by substrate addition by LC-MS/MS method; assay type: ADME, microsomes; in short: as §2
[10] = molecular target: CYP2B6 (Homo sapiens, UniProt P20813); test: Ratio of IC50 for human liver microsome CYP2B6 in absence of NADPH to IC50 for human liver microsome CYP2B6 in presence of NADPH; conditions: liver microsomes, read-out: Ratio IC50
[11] = molecular target: Potassium voltage-gated channel subfamily KQT member 2 (Rattus norvegicus) (UniProt O88943); test: Agonist activity at rat KCNQ2 channel expressed in CHO cells assessed as amplitude change of outward current at 0.1 uM by patch clamp method; assay type: cell-based; conditions: filed as agonist
In short: (§3)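 Whole-cell patch clamp at room temperature on CHO cells (DMEM/F12, 10% FBS) transiently co-transfected with EGFP and hKCNQ1, rKCNQ2, rKCNQ3 A278T, hKCNQ4 or hKCNQ5; KCNQ2/3 at 1:1 cDNA ratio. Pipette solution 145 mM KCl, 5 mM MgATP, pH 7.3; bath 140 mM NaCl, 5 mM KCl, pH 7.4, under perfusion. V1/2 from Boltzmann fits; I/I0 is current amplitude with versus without compound; n = 4−6.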

[12] = molecular target: Potassium voltage-gated channel subfamily KQT member 2 (Rattus norvegicus) (UniProt O88943); test: Potency index, ratio of retigabine EC50 to test compound EC50 for agonist activity at rat KCNQ2 channel expressed in CHO cells by patch clamp method; assay type: cell-based
[13] = system: Mus musculus; test: Anticonvulsant activity in MES induced Kunming mouse model of seizure at 5 mg/kg, po after 1 hr; assay type: functional
In short: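 MES test in male KM mice. Compounds freshly suspended in 0.5% CMC-Na and given by gavage at 20 mL/kg; 160 V stimulus through ear clips. Protection scored as absence of hindlimb tonic extension; time course at 0.25, 0.5, 1 and 2 h, otherwise tested at 1 h. ED50 from dose−response by nonlinear regression; Fisher's exact test versus vehicle.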

[14] = Ratio of TC50 for Kunming mouse to EC50 for anticonvulsant activity in Kunming mouse; assay type: toxicity
In short: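 Male KM mice dosed orally in 0.5% CMC-Na and killed straight after the 1 h MES or rotarod test. Brain and plasma levels measured by LC−MS/MS. EC50 and TC50 fitted by nonlinear regression of protection or motor impairment against mean brain concentration; ratio = TC50,brain/EC50,brain.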

[15] = molecular target: T2, Potassium voltage-gated channel subfamily KQT member 1 (Homo sapiens, UniProt P51787); test: Agonist activity at human KCNQ1 channel expressed in CHO cells assessed as amplitude change of outward current at 10 uM by patch clamp method; assay type: cell-based; in short: as §3
T2 sequence (P51787 whole entry): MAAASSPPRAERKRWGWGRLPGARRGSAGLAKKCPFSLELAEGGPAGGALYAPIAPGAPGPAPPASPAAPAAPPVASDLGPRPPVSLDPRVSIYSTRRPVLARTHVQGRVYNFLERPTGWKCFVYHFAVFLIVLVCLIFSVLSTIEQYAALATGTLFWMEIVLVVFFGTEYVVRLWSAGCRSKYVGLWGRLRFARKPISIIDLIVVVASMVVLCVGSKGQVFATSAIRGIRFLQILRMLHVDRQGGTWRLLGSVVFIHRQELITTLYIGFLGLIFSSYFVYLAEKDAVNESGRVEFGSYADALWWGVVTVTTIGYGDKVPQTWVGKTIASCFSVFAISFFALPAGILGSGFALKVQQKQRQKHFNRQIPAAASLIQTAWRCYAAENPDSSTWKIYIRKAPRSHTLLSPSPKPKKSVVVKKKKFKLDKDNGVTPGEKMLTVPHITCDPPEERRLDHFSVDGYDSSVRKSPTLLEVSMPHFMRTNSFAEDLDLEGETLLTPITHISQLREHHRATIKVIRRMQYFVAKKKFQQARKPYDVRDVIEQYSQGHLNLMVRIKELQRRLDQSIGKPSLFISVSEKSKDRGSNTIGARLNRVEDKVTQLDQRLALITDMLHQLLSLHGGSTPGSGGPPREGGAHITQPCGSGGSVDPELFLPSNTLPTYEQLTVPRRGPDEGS

T1 sequence (P08684 whole entry): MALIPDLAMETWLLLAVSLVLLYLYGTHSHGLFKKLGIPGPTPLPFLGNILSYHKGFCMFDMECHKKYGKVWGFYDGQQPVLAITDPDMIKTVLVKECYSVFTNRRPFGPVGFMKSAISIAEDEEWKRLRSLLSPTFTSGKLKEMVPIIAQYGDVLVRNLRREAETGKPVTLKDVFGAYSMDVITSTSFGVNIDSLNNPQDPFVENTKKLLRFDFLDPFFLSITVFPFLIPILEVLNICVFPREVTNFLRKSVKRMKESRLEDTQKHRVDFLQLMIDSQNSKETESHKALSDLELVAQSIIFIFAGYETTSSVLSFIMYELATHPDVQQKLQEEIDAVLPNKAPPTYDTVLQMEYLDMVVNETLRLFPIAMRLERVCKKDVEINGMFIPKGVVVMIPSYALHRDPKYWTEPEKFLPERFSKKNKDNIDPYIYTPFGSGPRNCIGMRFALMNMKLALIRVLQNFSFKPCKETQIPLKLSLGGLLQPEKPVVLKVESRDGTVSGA
Potassium voltage-gated channel subfamily KQT member 2 (Rattus norvegicus), sequence (O88943 whole entry, the tested form may be a part): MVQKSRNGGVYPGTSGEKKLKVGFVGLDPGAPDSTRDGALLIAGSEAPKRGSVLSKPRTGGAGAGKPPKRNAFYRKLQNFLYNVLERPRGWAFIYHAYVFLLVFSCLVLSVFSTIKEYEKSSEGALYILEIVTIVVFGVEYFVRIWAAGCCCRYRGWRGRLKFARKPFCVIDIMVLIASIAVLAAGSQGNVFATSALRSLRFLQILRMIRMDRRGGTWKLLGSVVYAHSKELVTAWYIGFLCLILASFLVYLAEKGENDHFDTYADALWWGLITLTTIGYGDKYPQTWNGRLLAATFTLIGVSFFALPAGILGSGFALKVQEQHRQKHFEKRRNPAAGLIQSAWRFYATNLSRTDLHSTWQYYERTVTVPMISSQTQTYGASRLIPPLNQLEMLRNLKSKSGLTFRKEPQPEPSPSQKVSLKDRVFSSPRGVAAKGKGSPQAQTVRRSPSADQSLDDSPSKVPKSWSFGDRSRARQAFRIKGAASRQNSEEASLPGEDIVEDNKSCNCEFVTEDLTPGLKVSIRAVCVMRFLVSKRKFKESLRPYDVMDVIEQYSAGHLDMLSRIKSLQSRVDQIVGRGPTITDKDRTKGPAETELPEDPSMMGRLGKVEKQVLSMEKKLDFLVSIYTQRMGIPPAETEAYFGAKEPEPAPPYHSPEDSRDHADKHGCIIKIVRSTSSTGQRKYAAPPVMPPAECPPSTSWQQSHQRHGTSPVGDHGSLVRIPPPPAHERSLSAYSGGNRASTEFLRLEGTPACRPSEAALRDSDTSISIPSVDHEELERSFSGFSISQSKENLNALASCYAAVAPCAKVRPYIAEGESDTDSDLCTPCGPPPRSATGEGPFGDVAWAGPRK
CYP2B6, sequence (P20813 whole entry): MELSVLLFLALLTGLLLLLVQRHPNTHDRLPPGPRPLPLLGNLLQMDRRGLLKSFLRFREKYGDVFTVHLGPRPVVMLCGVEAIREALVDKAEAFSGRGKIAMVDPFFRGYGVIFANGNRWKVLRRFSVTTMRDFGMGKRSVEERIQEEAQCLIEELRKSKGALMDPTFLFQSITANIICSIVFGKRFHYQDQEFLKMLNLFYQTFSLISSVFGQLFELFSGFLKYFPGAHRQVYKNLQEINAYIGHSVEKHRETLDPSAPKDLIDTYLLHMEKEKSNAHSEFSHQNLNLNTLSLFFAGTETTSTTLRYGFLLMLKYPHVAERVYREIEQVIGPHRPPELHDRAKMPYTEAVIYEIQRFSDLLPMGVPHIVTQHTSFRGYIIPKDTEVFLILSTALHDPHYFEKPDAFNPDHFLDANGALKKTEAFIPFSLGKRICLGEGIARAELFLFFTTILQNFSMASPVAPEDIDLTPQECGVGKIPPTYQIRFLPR
Cytochrome P450 2C8, sequence (P10632 whole entry): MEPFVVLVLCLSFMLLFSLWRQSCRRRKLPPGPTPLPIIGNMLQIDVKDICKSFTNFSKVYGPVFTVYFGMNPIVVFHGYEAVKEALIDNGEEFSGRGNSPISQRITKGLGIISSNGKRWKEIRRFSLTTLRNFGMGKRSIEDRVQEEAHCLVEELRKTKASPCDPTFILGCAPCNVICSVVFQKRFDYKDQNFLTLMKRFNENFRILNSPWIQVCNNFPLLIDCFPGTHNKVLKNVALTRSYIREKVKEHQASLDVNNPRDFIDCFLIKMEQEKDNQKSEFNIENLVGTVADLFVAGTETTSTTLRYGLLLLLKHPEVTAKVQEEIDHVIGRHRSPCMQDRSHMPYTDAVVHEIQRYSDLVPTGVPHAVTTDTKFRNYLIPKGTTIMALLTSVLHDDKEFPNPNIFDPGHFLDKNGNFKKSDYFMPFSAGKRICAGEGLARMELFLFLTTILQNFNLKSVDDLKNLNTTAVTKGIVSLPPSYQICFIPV
Cytochrome P450 2C9, sequence (P11712 whole entry): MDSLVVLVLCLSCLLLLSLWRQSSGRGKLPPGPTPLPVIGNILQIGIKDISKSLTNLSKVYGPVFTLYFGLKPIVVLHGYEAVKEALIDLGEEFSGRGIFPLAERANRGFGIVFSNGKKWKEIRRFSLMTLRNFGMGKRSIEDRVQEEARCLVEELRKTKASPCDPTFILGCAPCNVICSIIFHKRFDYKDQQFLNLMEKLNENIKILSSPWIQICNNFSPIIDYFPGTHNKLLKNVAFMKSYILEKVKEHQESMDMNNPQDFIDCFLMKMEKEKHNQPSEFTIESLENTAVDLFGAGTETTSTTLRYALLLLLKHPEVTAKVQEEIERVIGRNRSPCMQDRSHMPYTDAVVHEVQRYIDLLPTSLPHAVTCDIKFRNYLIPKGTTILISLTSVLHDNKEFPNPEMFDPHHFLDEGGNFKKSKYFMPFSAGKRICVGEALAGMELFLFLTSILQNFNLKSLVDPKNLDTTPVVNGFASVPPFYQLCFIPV
CYP2D6, sequence (P10635 whole entry): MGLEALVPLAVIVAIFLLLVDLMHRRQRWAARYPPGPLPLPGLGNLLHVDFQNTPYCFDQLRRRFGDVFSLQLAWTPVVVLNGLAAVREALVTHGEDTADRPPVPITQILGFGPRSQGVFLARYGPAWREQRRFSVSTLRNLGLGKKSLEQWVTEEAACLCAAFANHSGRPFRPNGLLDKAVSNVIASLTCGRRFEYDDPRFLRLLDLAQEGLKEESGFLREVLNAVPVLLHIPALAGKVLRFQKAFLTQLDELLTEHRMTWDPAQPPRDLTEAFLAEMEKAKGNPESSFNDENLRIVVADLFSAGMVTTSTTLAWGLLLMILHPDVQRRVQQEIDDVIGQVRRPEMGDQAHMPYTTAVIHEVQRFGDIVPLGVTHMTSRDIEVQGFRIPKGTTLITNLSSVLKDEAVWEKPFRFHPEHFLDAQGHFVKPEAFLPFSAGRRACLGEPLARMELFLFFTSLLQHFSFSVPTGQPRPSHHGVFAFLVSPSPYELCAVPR
Cytochrome P450 1A2, sequence (P05177 whole entry): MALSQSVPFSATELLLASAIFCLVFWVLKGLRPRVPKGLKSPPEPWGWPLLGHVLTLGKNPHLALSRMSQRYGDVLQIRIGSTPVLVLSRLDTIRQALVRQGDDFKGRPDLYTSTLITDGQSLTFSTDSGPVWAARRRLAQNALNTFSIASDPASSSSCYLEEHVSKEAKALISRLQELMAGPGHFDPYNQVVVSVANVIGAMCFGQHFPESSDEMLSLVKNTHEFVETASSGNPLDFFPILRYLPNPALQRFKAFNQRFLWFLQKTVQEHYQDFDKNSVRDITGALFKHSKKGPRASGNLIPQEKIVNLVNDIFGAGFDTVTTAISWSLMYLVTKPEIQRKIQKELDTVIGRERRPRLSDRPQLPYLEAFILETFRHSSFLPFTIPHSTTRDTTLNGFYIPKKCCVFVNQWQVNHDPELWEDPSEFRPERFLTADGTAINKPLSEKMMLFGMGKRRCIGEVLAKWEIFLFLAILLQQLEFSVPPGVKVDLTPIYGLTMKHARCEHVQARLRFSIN

SMILES	Tmax [1] [min]	Tmax [2] [min]	half-life [3] [min]	inhibition at 0.5 h, up to 50 µM [4] [%]	inhibition at 0.5 h, up to 50 µM [5] [%]	IC50 [6] [µM]	IC50 shift [7]	IC50 [8] [µM]	IC50 [9] [µM]	IC50 shift [10]	Activity [11]	Ratio EC50 [12]	Activity [13] [%]	selectivity ratio [14]	Activity [15]
C#CCN(Cc1ccc(F)cc1)c1cc(C)c(NC(=O)OC)c(C)c1	15	220	18.1	< 25	< 25	> 50	< 1.5	2.53	35.2	> 1.5	3.4	55	100	49.6	
CCOC(=O)Nc1ccc(NCc2ccc(F)cc2)cc1N [EZOGABINE]															1.01
